Measured values as given in PubChem BioAssay AID602317 (Southern Research Specialized Biocontainment Screening …, 2012).
Records with an inconclusive call do not appear. The source made the active and inactive calls.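 Rule for the calls: active = viability under 80% at one or more tested concentrations, read as toxic; inconclusive = replicate runs disagree on whether the viability cutoff is met; inactive = viability stays at 80% or higher at every dose.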

Assays:
[1] = Vero E6 cell cytotoxicity, dose response, cytotoxicity control for PfM17LAP inhibitor project, set 3 (AID 602317); details: Vero E6 viability, CellTiter-Glo luminescence, 72 h; at 50 µM (top of the series)
Outline: (§1)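 System: Vero E6 cells / Benchmarks: DMSO vehicle wells / Evaluation: % viability vs DMSO wells, CC50 from bounded 4-parameter fit / Measured by: CellTiter-Glo luminescence / Incubation: 72 h compound exposure at 37 °C, 5% CO2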

[2] = system: Vero E6 viability, CellTiter-Glo luminescence, 72 h; test: as above
Outline: as §1

COC(=O)Cc1ccc(OCC(C)C)cc1
viability [1]: 109% (inactive)

CN1CCN(CCCc2ccc(O)c(O)c2)CC1
viability [1]: 96% (inactive)

CCCOc1ccc(CC(=O)OC)cc1
viability [1]: 100% (inactive)

Oc1ccc(CCNc2ccnc3ccccc23)cc1O
viability [1]: 95.5% (inactive)

COC(=O)Cc1ccc(OCCN(C)C)cc1
viability [1]: 98.9% (inactive)

CCCCOc1ccc(CCC(=O)NO)cc1
CC50 [2]: 34.1 µM

CN(O)C(=O)Cc1ccc(OCc2ccccc2)cc1
CC50 [2]: 32.5 µM

COc1ccc(CC(=O)NO)cc1
viability [1]: 102% (inactive)

CCCCOc1ccc(C(C)C(=O)O)cc1 (stereo unspecified)
viability [1]: 90.8% (inactive)

CCCCOc1ccc(C(C)(C)C(=O)O)cc1
viability [1]: 98.2% (inactive)

CCCCOc1ccc(C(C)C(=O)NO)cc1 (stereo unspecified)
CC50 [2]: 40.8 µM

CCCCOc1cccc(CC(=O)OC)c1
viability [1]: 99.7% (inactive)

CCOc1ccc(CC(=O)NO)cc1
viability [1]: 96.8% (inactive)

COc1ccc(CCN(C)c2ccnc3ccccc23)cc1OC
viability [1]: 84.9% (inactive)

CCCCOc1ccc(CNc2c(N(O)Cc3ccccc3)c(=O)c2=O)cc1
viability [1]: 95.5% (inactive)

CCCCCCCCCC(=O)NO
CC50 [2]: 31 µM

CN(C)CCOc1ccc(CC(=O)O)cc1
viability [1]: 98.8% (inactive)

O=C(Cc1ccc(OCc2ccccc2)cc1)NO
CC50 [2]: 48.5 µM

Oc1ccc(CCNc2c3ccccc3nc3ccccc23)cc1O
CC50 [2]: 45.4 µM

CCCCOc1ccc(CN(O)C(=O)c2ccccc2)cc1
CC50 [2]: 20.9 µM

Oc1ccc(-c2csc(Nc3ncccn3)n2)cc1O
viability [1]: 87.7% (inactive)

CCC(C)Oc1ccc(CC(=O)OC)cc1 (stereo unspecified)
viability [1]: 93% (inactive)

CCCCOc1ccc(C(C)(C)C(=O)NO)cc1
viability [1]: 81.2% (inactive)

CCCCOc1ccc(CC(=O)O)cc1
viability [1]: 95.5% (inactive)

CN1CCN(c2nc(-c3ccc(O)c(O)c3)cs2)CC1
viability [1]: 97.9% (inactive)

O=C(Cc1ccc(Oc2ccccc2)cc1)NO
CC50 [2]: 45 µM

CCc1ccc(NC(=O)Cc2nc(-c3ccc(O)c(O)c3)cs2)cc1
CC50 [2]: 42.2 µM

CC[C@H](C)[C@H](NS(=O)(=O)c1ccc(Br)s1)C(=O)NCc1ccc2c(c1)OCO2
viability [1]: 107% (inactive)

CCCOc1ccc(CC(=O)O)cc1
viability [1]: 81.1% (inactive)

CCCCOc1ccc(CC(=O)N(C)O)cc1
CC50 [2]: 44.6 µM

COc1ccc(CCN(C)c2c3ccccc3nc3ccccc23)cc1OC
CC50 [2]: 40.8 µM

Oc1ccc(CCNC(c2ccccc2)c2ccccc2)cc1O
CC50 [2]: 38.7 µM

O=C(NCc1ccc(Cl)cc1)C1CCN(S(=O)(=O)c2ccc(Br)s2)CC1
CC50 [2]: 21.8 µM

COc1ccc(CCNC(c2ccccc2)c2ccccc2)cc1OC
CC50 [2]: 45.8 µM

CCCOc1ccc(CC(=O)NO)cc1
viability [1]: 91.5% (inactive)

CC(C)(C(=O)NO)c1ccccc1
viability [1]: 104% (inactive)

CCCCOc1ccc(C(C)C(=O)OC)cc1 (stereo unspecified)
viability [1]: 97.4% (inactive)

COc1ccc(CCCN2CCN(C)CC2)cc1OC
viability [1]: 99.5% (inactive)

COc1ccc(CCNc2c3ccccc3nc3ccccc23)cc1OC
CC50 [2]: 17.9 µM

Cc1ccc(CC(=O)NO)cc1
viability [1]: 104% (inactive)

CCCCOc1ccc(CNc2c(N(C)O)c(=O)c2=O)cc1
viability [1]: 91% (inactive)

O=C(NCc1ccc2c(c1)OCO2)C1CCN(S(=O)(=O)c2ccc(Br)s2)CC1
viability [1]: 95.4% (inactive)

CN1CCN(CCc2ccc(O)c(O)c2)CC1
viability [1]: 102% (inactive)

CC[C@H](C)[C@H](NS(=O)(=O)c1ccc(Br)s1)C(=O)NCc1ccc(Cl)cc1
CC50 [2]: 46.4 µM

CC[C@H](C)[C@H](NC(=O)c1ccc(C(C)(C)C)cc1)C(=O)NCc1ccc2c(c1)OCO2
CC50 [2]: 38.2 µM

O=C(NO)c1cccc2ccccc12
viability [1]: 84.7% (inactive)
